KCNQ1 block: inhibitors of human KCNQ1 channel, primary screen, cell-based, thallium flux, high-throughput. B-score at 10 µM. 1.3% of 310,000 active. Potassium voltage-gated channel subfamily KQT member 1 (Homo sapiens), P51787. CHO-K1 KCNQ1, FluxOR thallium flux fluorescence; hits give high values;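 active = compounds whose thallium flux B-score, printed positive for inhibition, exceeds three library SD while starting fluorescence stays within three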;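 note: channel opened by potassium depolarization with thallium stimulus after 20 min compound exposure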
Target sequence (P51787 whole entry, looked up): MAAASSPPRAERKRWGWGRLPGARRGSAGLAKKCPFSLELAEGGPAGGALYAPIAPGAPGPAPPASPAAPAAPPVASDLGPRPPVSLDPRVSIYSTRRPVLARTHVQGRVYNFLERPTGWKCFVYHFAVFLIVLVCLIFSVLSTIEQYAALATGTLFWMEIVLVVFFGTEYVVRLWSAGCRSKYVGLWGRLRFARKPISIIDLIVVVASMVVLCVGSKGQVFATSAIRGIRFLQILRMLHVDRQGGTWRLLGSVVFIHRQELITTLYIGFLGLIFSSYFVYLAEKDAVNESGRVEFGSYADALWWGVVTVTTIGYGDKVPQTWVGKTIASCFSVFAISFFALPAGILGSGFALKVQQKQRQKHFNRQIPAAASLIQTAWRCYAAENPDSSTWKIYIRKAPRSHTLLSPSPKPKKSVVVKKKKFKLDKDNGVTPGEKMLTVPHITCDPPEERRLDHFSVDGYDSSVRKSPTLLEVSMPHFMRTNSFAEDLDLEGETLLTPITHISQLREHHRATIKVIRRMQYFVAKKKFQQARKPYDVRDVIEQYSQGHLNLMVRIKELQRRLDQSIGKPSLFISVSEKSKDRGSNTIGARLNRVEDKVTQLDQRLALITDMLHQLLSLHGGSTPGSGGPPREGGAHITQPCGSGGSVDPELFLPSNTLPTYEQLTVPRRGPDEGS
KCNK3 inh: human KCNK3 channel inhibitors, primary screen, CHO cells, FluxOR thallium flux, B-score; Potassium channel subfamily K member 3 (Homo sapiens), O14649; FluxOR fluorescence; hits give low values; B-score at 10 µM; 0.84% of 340,000 active;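 active = B-score under library mean minus 4 SD, starting fluorescence ratio at most library mean plus 5 SD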;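 note: more negative B-score means stronger inhibition of thallium flux through KCNK3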
hERG protect: hERG rescue from dofetilide block, primary screen, cell-based, CHO-hERG, FluxOR thallium flux, dofetilide IC70. Voltage-gated inwardly rectifying potassium channel KCNH2 (Homo sapiens), Q12809. dofetilide IC70 present. activation (rescue from dofetilide block), less the hit threshold, % at 10 µM. 0.51% of 310,000 active. AID 1511, 2009;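 active = activation above the mean of controls blocked by dofetilide plus 5 SD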;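 note: thallium influx through hERG after potassium depolarization seen as dye fluorescence rise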
KCNK9 block: KCNK9 potassium channel inhibitors, primary screen, HEK293 cells, thallium flux; Potassium channel subfamily K member 9 (Homo sapiens), Q9NPC2; FluxOR thallium flux fluorescence; hits give low values; B-score at 10 µM; 1.2% of 310,000 active;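 active = ratio B-score over 3 SD below the library mean, with starting fluorescence within 5 SD of its mean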;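 note: negative B-score means less thallium flux so channel inhibition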
KCNQ1 act: potentiators or activators of KCNQ1 channel, primary screen, cell-based, thallium flux, high-throughput; Potassium voltage-gated channel subfamily KQT member 1 (Homo sapiens), P51787; CHO-K1 KCNQ1, thallium flux FluxOR fluorescence; hits give high values; B-score at 10 µM; 0.35% of 310,000 active;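 active = fluorescence ratio B-score, a plate-corrected score, at least three library SD, with initial intensity B-score within 5 SD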
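Test system: CHO-K1 cells stably expressing KCNQ1 / Medium: assay buffer / Also added: depolarizing K+/Tl+ stimulus, K2SO4 and Tl2SO4 each 12.5 mM in 5x stock / Incubation: 90 min dye loading and 20 min compound exposure, both at room temperature / Signal: thallium influx via FluxOR fluorescence, kinetic imaging / Evaluation: B score of baseline-normalized fluorescence ratio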
An asterisk follows results filed as active; i = inactive; x = no result given. Shown are actives, neighbours in structure and some others; about 3.1% of the full set was active somewhere.

SMILES | KCNQ1 block | KCNK3 inh | hERG protect | KCNK9 block | KCNQ1 act
Cc1cc(C)n(-c2ccc(C(=O)Nc3cccc(S(=O)(=O)N(C)C)c3)cc2)n1 | i | i | -16 | i | i
COc1cccc(NC(=S)NCCC(c2ccccc2)c2ccccc2)c1 | 10* | i | -10 | i | i
CSc1ccccc1NC(=S)N/N=C/c1cccn1Cc1ccc(F)cc1 | i | i | -1 | -7.9* | i
Cc1sc2nc(CN3CCCC3)nc(N3CCN(C(=O)c4ccco4)CC3)c2c1C | i | i | -20 | i | i
Cc1cc(/C=C2\C(=N)N3N=C(C(C)C)SC3=NC2=O)c(C)n1Cc1ccccc1 | i | i | -5 | i | 20*
COc1ccc(CCNC(=O)C2CCC(C(C)(C)C)CC2)cc1OC (configuration not stated) | i | i | -8 | i | i
CCCNC(=O)c1ccccc1NC(=O)c1ccccc1N(C)S(=O)(=O)c1ccc(C)cc1 | i | i | -7 | i | i
COc1ccc(-n2cnc3ccccc3c2=O)c([N+](=O)[O-])c1 | i | i | 5.5* | i | i
O=C(Nc1ccc(Cl)cc1)C(Cl)C(=O)c1ccccc1 (configuration not stated) | i | i | -12 | i | 10*
CC(C)OCCCNC(=O)NC(=O)c1ccc(Cl)cc1 | i | i | -4 | i | i
COc1ccc(CCNC(=O)CC2SC(=NCc3ccccc3OC)NC2=O)cc1 (configuration not stated) | i | i | 4.9* | i | i
COc1ccccc1-c1nc(S(=O)(=O)c2ccc(Cl)cc2)c(N(C)C)o1 | i | i | 5.4* | i | i
CCOC(=O)C1=C(C)N(c2ccc(OC)cc2)C(=O)/C1=C\c1ccc(O)c(OCC)c1 | 6* | i | -14 | i | i
COC(=O)C(Cc1ccccc1)NC(=O)c1ccc(C)cc1 (configuration not stated) | i | i | -9 | i | i
O=C(Nc1ccc([N+](=O)[O-])cc1)Nc1cnccn1 | 12* | i | -16 | i | i
CCOC(=O)c1c(NC(=O)Cn2cnc([N+](=O)[O-])n2)sc(C)c1C | i | i | -19 | i | i
CC(=O)c1cccc(CN2CCC(C(=O)Nc3ccc(-c4cccc(C)c4)cc3)CC2)c1 | i | i | -16 | i | i
c1csc(-c2nc(NCC3CCCO3)c3ccccc3n2)c1 (configuration not stated) | i | i | -14 | i | i
O=c1c(C(c2ccccc2)c2c(O)sc3ccccc3c2=O)c(O)sc2ccccc12 | i | i | -9 | -8.2* | i
Cc1onc(-c2ccccc2)c1C(=O)NNC(=S)NC(=O)c1ccc(Cl)cc1Cl | i | i | -4 | i | 20*
COc1ccccc1-n1cc(CN2CCN(CC=C(C)C)C(CCO)C2)cn1 (configuration not stated) | i | i | -4 | i | i
C/C(=N\NC(=O)C1CCCC1)c1ccc(Cl)cc1 | i | i | -9 | i | i
Cc1ccc(C(C)NC(=O)c2cccs2)cc1 (configuration not stated) | i | i | -6 | i | i
Cc1oc2cc([N+](=O)[O-])c(O)c([N+](=O)[O-])c2c1C(=O)c1ccc(Cl)cc1 | 6* | i | -10 | i | i
CCOC(=O)COc1c(C(=O)OC)sc2ncccc12 | i | i | 39* | i | i
SMILES | KCNQ1 block | KCNK3 inh | hERG protect | KCNK9 block | KCNQ1 act
CN(C)CC/C=C1\c2cc(F)ccc2CSc2ccccc21 | i | i | -6 | i | i
CCOC(=O)c1ccc(N2C(=O)c3cccc4c(C(=O)O)ccc(c34)C2=O)cc1 | i | i | 0 | i | i
COc1cccc(CN(C)C(=O)c2cccc(S(=O)(=O)N3CCN(c4ccccc4)CC3)c2)c1OC | x | i | x | x | x
COc1ccc(C(=O)N/N=C(/C)c2cccc(NC(=O)c3ccccc3F)c2)cc1 | i | i | -11 | i | i
CN(CC(=O)Nc1ccc(Br)cc1)Cc1ccccc1 | i | i | -8 | -6.8* | i
CC1(CC(=O)N/N=C/c2cc([N+](=O)[O-])c(O)cc2O)OCCO1 | i | i | -9 | i | i
N#Cc1c(NC(=O)c2ccc(Br)o2)n(-c2ccccc2)c2nc3ccccc3nc12 | i | i | -7 | i | i
Oc1ccc(Nc2nnc(-c3ccc(O)cc3)c3ccccc23)cc1 | i | i | -9 | i | i
O=C(NC(=S)Nc1ccccc1Cl)c1csnn1 | i | i | 60* | i | i
COC(=O)c1ccc(CN(c2ccc(C(=O)O)c(O)c2)S(=O)(=O)c2ccc(Cl)c([N+](=O)[O-])c2)cc1 | 7* | i | -18 | i | i
Cc1c(Cc2ccccc2)c(=O)oc2cc(OCC(=O)NC(Cc3ccc(Cl)cc3)C(=O)O)ccc12 (configuration not stated) | i | i | -11 | -7.3* | i
CSc1nc(-c2ccccc2)[nH]c(=S)c1C(C)=O | i | i | 32* | i | 44*
O=C1C2C3C=CC(C3)C2C(=O)N1/N=C/c1cc(Br)cc([N+](=O)[O-])c1O (configuration not stated) | 7* | i | -6 | i | i
CCCOc1ccc(-c2nnn(CC(=O)Nc3cccc(C(=O)OC)c3)n2)cc1 | i | i | -3 | i | i
Cc1noc(C)c1COc1ccccc1C(=O)NCCOc1ccccc1 | x | i | x | x | x
Cc1occc1C(=O)/C(C#N)=C/c1ccc(O)c(Br)c1 | 11* | i | -25 | i | i
Cc1cccc(C(=O)N=c2c(C#N)cc3c(=O)n4cccc(C)c4nc3n2Cc2ccco2)c1 | 7* | i | -17 | i | i
Cc1ccc(S(=O)(=O)N2CCC(C(=O)N/N=C/c3cccnc3)CC2)cc1 | i | i | -6 | i | i
O=C(c1cccc(C(F)(F)F)c1)C1CCCN(Cc2cccn2-c2ccccn2)C1 (configuration not stated) | 8* | i | -19 | i | i
O=C(Nc1nc(=O)c2ccccc2s1)c1ccc(F)cc1 | i | i | -3 | i | 23*
CC(C)(C)NC(=O)CC1C[C@H](C(=O)N2CCCCC2)[C@@]2(C)c3[nH]c4ccccc4c3CCN2C1=O (some centres not stated) | x | i | x | x | x
CC12CCC(C(=O)OC3CCCCC3)(OC1=O)C2(C)C (configuration not stated) | i | i | 5.8* | i | i
COc1ccc(/C=C/C(O)=C2/C(=O)NC3(C)CC2c2ccccc2O3)c(OC)c1OC (configuration not stated) | i | i | -5 | i | i

Screening results as filed in PubChem.
